Screening results deposited in PubChem BioAssay by Broad Institute.
C2C12 statin: suppressors of statin myotoxicity in C2C12 myotubes, primary screen, cell-based, single point, plate reader. C2C12 myotubes + simvastatin, ATP luminescence, 48 h; scaled: DMSO 0, geranylgeraniol control 100. rescue of ATP level, % at 7.49 µM. 330,000 tested, 0.78% active. AID 602340, 2012;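 active means mean ATP rescue above about 67%, or every replicate alone reaching that limit, limit read from the data, passing the limit was not always enough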;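 further: myotubes were challenged with 10 µM simvastatin during compound exposure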
dFosB act: activators of delta FosB homodimer, primary screen, biochemical, fluorescence polarization, TAMRA-CDK5 oligo, single point; purified delta FosB; percent of positive-control signal above neutral wells; activation, % at 25 µM; 340,000 tested, 0.99% active; AID 493131, 2011;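 active means mean activation above about 17%, with every replicate also reaching it, limit read from the data, passing the limit was not always enough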
Target sequence (P13346 whole entry, looked up): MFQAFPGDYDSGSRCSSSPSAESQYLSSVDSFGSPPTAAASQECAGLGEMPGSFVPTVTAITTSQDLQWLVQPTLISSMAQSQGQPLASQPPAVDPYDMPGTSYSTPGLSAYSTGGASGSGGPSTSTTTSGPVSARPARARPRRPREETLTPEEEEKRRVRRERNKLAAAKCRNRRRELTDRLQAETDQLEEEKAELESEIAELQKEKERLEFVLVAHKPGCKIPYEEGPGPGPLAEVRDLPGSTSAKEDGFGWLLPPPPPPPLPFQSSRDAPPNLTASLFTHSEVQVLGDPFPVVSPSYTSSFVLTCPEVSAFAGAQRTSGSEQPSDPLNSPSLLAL
CDK5 inh: inhibitors of human CDK5/p35 kinase, primary screen, biochemical, single concentration | Recombinant CDK5/p35, ADP-Glo luminescence, 60 min | inhibition, % at 10 µM | 330,000 tested, 0.01% active;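 active means highest replicate inhibition of at least 50% and at least 75% of replicates reaching 50%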
CAL PDZ FP-1: CAL PDZ peptide-binding inhibitors, primary screen, biochemical, fluorescence polarization, Cer-tagged CAL PDZ, HTS; Golgi-associated PDZ and coiled-coil motif-containing protein (Homo sapiens), Q9HD26; purified CAL PDZ, TMR-peptide fluorescence polarization, 1 h; inhibition, % at 20 µM; 330,000 tested, 0.02% active; AID 504414, 2011;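 active means highest replicate inhibition of at least 40%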
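System: tagged CAL PDZ domain. Schedule: 1 h room-temperature incubation prior to read. Signal: fluorescence polarization (mP). Measure: percent inhibition from loss of millipolarization.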
CAL PDZ FP-2: untagged CAL PDZ binding inhibitors, primary screen, biochemical, fluorescence polarization, HTS; Golgi-associated PDZ and coiled-coil motif-containing protein (Homo sapiens), Q9HD26; purified CAL PDZ, TMR-peptide fluorescence polarization, 1 h; inhibition, % at 24.9 µM; 300,000 tested, 0.92% active;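 active means mean inhibition of at least 30% with at least half of replicates also reaching 30%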
S100A4 MyoIIA: inhibitors of S100A4-myosin IIA peptide binding, primary screen, biochemical, fluorescence polarization, TAMRA-MyoIIA peptide; 360,000 tested, 0.14% active; inhibition, % at 10.7 µM;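 active means mean inhibition of at least 70% across replicates, with every replicate also reaching that level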
Target sequence (P26447 whole entry, looked up): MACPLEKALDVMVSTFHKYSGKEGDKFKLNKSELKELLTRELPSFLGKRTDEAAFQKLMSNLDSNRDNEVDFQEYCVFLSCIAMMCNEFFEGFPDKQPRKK
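incubation = readout 5 min after mixing, signal stable up to 60 min | system = S100A4 monomer protein | buffer or medium = HEPES pH 7.2 with CaCl2, KCl, NaCl, DTT, Triton | benchmarks = neutral control DMSO, positive control TFP | also added = fluorescent myosin IIA peptide, 5 nM | compound dosing = one concentration per compound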
Large screens that a line does not name were inactive. Only some compounds are listed: those with a hit (about 2% of all), similar ones and a draw of the others.

CC(C)C(NC(=O)/C=C/c1ccc(F)cc1)C(C)C	none (no result: S100A4 MyoIIA)
CC(=O)Nc1ccc(C(=O)NNC(=O)c2cccc(C)c2)cc1	CAL PDZ FP-2 41
Cc1cccc(C(=O)OC(C)C(=O)N2CCc3ccccc3C2)c1C (stereo unspecified)	CAL PDZ FP-2 52
Nn1c(Cc2ccccc2)nnc1Cc1ccccc1	CAL PDZ FP-2 54
COc1ccc2ccccc2c1/C=N/O	CAL PDZ FP-2 36 (no result: S100A4 MyoIIA)
Cn1c(C(=O)O)c(C=O)c2ccccc21	none (no result: CAL PDZ FP-2)
C[C@@H]1CN([C@H](C)CO)C(=O)Cc2cc(NC(=O)Cc3cn(C)c4ccccc34)ccc2O[C@@H]1CN(C)Cc1ccc(Cl)c(Cl)c1	C2C12 statin 69 (no result: dFosB act, CDK5 inh, CAL PDZ FP-1, CAL PDZ FP-2)
CCOC(=O)NC(=O)CSc1nc(C)cc(C(F)(F)F)c1C#N	none (no result: S100A4 MyoIIA)
Cc1ccc(SCCC(=O)NCc2ccco2)cc1	none (no result: C2C12 statin, S100A4 MyoIIA)
CC1CCN(C(=O)COC(=O)c2ccc(N3CCCC3=O)cc2)CC1	CAL PDZ FP-2 46
CCN(Cc1ccccc1)C(=O)CN1C(=O)NC(CC)(c2ccc(F)cc2)C1=O (stereo unspecified)	none
O=C(CN1CCOCC1)NNC(=O)c1ccc(Cl)cc1	none
N#CCSc1nnc(COc2cccc3ccccc23)n1-c1ccccc1	none (no result: C2C12 statin, S100A4 MyoIIA)
COc1ccc(C(=O)Nc2ccc3c(c2)C(=O)N(C)[C@@H]2CC[C@H](CC(=O)NCC4CC4)O[C@@H]2CO3)cc1	none (no result: dFosB act, CDK5 inh, CAL PDZ FP-1, CAL PDZ FP-2)
CCOC(=O)CN1C(=O)S/C(=C/c2ccc(OC)c([N+](=O)[O-])c2)C1=O	C2C12 statin 113
Cc1ccccc1N(CC(=O)NC1CCCC1)C(=O)CS(=O)CC(=O)Nc1ccc2c(c1)OCO2 (stereo unspecified)	C2C12 statin 127 (no result: S100A4 MyoIIA)
COc1ccc(CC(=O)Nc2c(C(=O)N3CCN(c4ncccn4)CC3)oc3ccccc23)cc1OC	none
C(=N\c1nccs1)/Nc1nccs1	C2C12 statin 98.1 (no result: S100A4 MyoIIA)
COc1cccc2cc(CC(=O)c3ccccc3)c(=O)oc12	none
Cc1cc(C)nc(/N=C2\NC(=O)CC(C(=O)O)N2c2ccc(Cl)cc2)n1 (stereo unspecified)	C2C12 statin 70.4 (no result: CAL PDZ FP-2)
CCOc1ccc(C(=O)C(CN2CCOCC2)c2ccccc2)cc1 (stereo unspecified)	C2C12 statin 92 (no result: S100A4 MyoIIA)
CCn1c(NC(=O)C2CCCCC2)nc2ccccc21	none (no result: S100A4 MyoIIA)
C/C(=N\NC(=O)c1nnn(-c2nonc2N)c1-c1ccccc1)c1ccccc1O	dFosB act 33
O=C(N/N=C/c1cccs1)c1ccccn1	none (no result: C2C12 statin, S100A4 MyoIIA)
COc1ccc(NC(=O)O/N=C/c2ccccc2)cc1	dFosB act 16
C[C@H](CO)NC(=O)[C@@H]1C[C@H]1[C@@H](NP(=O)(c1ccccc1)c1ccccc1)c1ccccc1	C2C12 statin 116
Cc1oc(S(=O)(=O)N2CCCCC2)cc1NC(=O)Nc1ccc(F)cc1	CAL PDZ FP-2 45
COc1ccc(S(=O)(=O)NCc2ccccc2)cc1	none (no result: CAL PDZ FP-2, S100A4 MyoIIA)
CO[C@@H]1CN(C)C(=O)c2cc(NC(=O)C3CC3)ccc2OC[C@H](C)N(C(=O)c2cccnc2)C[C@H]1C	none (no result: dFosB act, CDK5 inh, CAL PDZ FP-1, CAL PDZ FP-2)
Nc1c(N(CCC2=CCCCC2)C(=O)CCCOc2ccccc2)c(=O)[nH]c(=O)n1Cc1ccccc1	CAL PDZ FP-2 49
COC(=O)CNc1n[nH]c(=S)[nH]c1=O	none (no result: C2C12 statin, CAL PDZ FP-1, S100A4 MyoIIA)
CN1[C@@H]2c3ccc(-c4ccccc4)c(=O)n3C[C@H]1[C@H](CO)[C@H]2C(=O)NCCCN1CCOCC1	none (no result: dFosB act, CDK5 inh, CAL PDZ FP-1, CAL PDZ FP-2)
CCOc1cc(/C=C2/NC(=O)N(CC(=O)Nc3cccc(C)c3)C2=O)ccc1OCC(N)=O	none (no result: C2C12 statin)
CCCCC(=O)Nc1ccc2c(c1)oc1ccccc12	CAL PDZ FP-2 56 (no result: C2C12 statin, S100A4 MyoIIA)
Cc1ccc(-c2nnc(CSc3nnc(COc4cccc5ccccc45)n3-c3ccccc3)o2)cc1	C2C12 statin 136 (no result: S100A4 MyoIIA)
Cc1cccc(NC(=S)NCc2ccc3c(c2)OCO3)c1C	CAL PDZ FP-2 50 (no result: C2C12 statin, S100A4 MyoIIA)
c1ccc2c(c1)CC/C2=N/Nc1nc2ccccc2[nH]1	dFosB act 31
Cc1ccc(CNS(=O)(=O)c2ccc3c(c2)CCN3C(=O)CCCC(=O)O)cc1	CAL PDZ FP-2 34 (no result: C2C12 statin)
CN(C(=O)COC(=O)CCC(=O)c1ccccc1)c1c(N)n(Cc2ccccc2)c(=O)[nH]c1=O	none (no result: C2C12 statin)
CCOC(=O)N1CCN(C(=O)Cc2ccsc2)CC1	C2C12 statin 110 (no result: CAL PDZ FP-2, S100A4 MyoIIA)
COCC#Cc1ccc2c(c1)O[C@H](CN(C)C(=O)Nc1ccccc1F)[C@@H](C)CN([C@H](C)CO)S2(=O)=O	none (no result: dFosB act, CDK5 inh, CAL PDZ FP-1, CAL PDZ FP-2)
Cc1onc(-c2c(Cl)cccc2Cl)c1C(O)c1ccc(F)cc1 (stereo unspecified)	none (no result: CAL PDZ FP-1)
Cc1ccc(NC(=O)COC(=O)c2ccc(S(=O)(=O)N3CCCCC3)cc2)cc1	none
CCCN(CC(=O)Nc1ccc(Cl)cc1Cl)C(=O)/C=C/c1ccco1	none (no result: C2C12 statin)
CCOC(=O)N1CCN(C(=O)CSc2nnc(-c3cc(OC)cc(OC)c3)o2)CC1	none (no result: S100A4 MyoIIA)
O=C(NCCCN1CCc2ccccc2C1)Nc1ccc(Cl)cc1	C2C12 statin 87 (no result: S100A4 MyoIIA)
Cc1ccsc1CN(C)C(=O)C1CCC(=O)N(CCc2cccc(F)c2)C1 (stereo unspecified)	none
COc1ccc(C(=O)COC(=O)c2ccc(-n3cnnn3)cc2)c(OC)c1	none
CCN(CC)c1ccc2c(-c3ccc(S(=O)(=O)O)cc3S(=O)(=O)[O-])c3ccc(=[N+](CC)CC)cc-3oc2c1	dFosB act 62.9, CAL PDZ FP-1 170.9, CAL PDZ FP-2 active (no result: S100A4 MyoIIA)
c1csc(C2Nc3cccc4cccc(c34)N2)c1	dFosB act 36.4 (no result: CAL PDZ FP-1, S100A4 MyoIIA)
CC(C)C(=O)Nc1ccc2c(c1)C(=O)N(C)[C@H]1CC[C@H](CC(=O)Nc3ccccc3)O[C@@H]1CO2	none (no result: dFosB act, CDK5 inh, CAL PDZ FP-1, CAL PDZ FP-2)
CC(=O)c1ccc(NC(=O)C2CCCN(S(=O)(=O)c3cccc4nonc34)C2)cc1 (stereo unspecified)	none (no result: S100A4 MyoIIA)
N#Cc1ccc2c(c1)nc1ccccn12	none (no result: C2C12 statin)
CCC/C(=N\NC(=O)CNC(=O)c1ccc(Cl)cc1)c1ccccc1	CAL PDZ FP-2 78 (no result: C2C12 statin)
COc1ccc(CN2CC(C(=O)NCCCN3CCCCCC3)CC2=O)cc1 (stereo unspecified)	none (no result: S100A4 MyoIIA)
Cc1sc2nc(SCCN(C)C)n(-c3ccccc3)c(=O)c2c1-c1ccc(F)cc1	dFosB act 22.4
